Measured values as given in ChEMBL document CHEMBL2380295, “Structure-activity studies on the side chain of a simplified analog of aplysiatoxin (aplog-1) with anti-proliferative activity” (Bioorg Med Chem, 2013).

What was measured:
[1] = Cytotoxicity against human Raji cells assessed as cell viability at 10^-6 M; type: cell-based; details: read-out: Activity
[2] = Cytotoxicity against human Raji cells assessed as cell viability at 10^-7 M; type: cell-based; details: read-out: Activity
Human gammaherpesvirus 4 [3] = assay: Induction of EBV-early antigen expressed in human Raji cells at 10^-6 M after 48 hrs by immunofluorescence assay relative to control; type: organism-based; details: human gammaherpesvirus 4, raji, 1 µM
Outline: (§1)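 Raji B-lymphoblastoid cells (5 × 10^5/mL) in RPMI 1640 with 10% FBS, with 4 mM sodium n-butyrate as synergist and test compound at 10^-7 or 10^-6 M (final DMSO 0.4%). Incubated 48 h at 37 °C under 5% CO2. Smears were stained by indirect immunofluorescence using NPC patient serum and FITC anti-human IgG. At least 500 cells counted; % EA-positive recorded; n = 3, SEM.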

Human gammaherpesvirus 4 [4] = assay: Induction of EBV-early antigen expressed in human Raji cells at 10^-7 M after 48 hrs by immunofluorescence assay relative to control; type: organism-based; details: human gammaherpesvirus 4, raji, 0.1 µM; outline: as §1
PC-3 = assay: Growth inhibition of human PC3 cells after 48 hrs by sulforhodamine B assay; type: functional; details: PC-3, 48 h
Outline: (§2)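 Yamori 39-line human cancer panel, NCI method with modifications. Cells plated in RPMI 1640 plus 5% FBS, attached overnight, then exposed 48 h to compound at 10^-8, 10^-7, 10^-6, 10^-5 and 10^-4 M. Sulforhodamine B staining read at 525 nm; % growth = 100[(T−T0)/(C−T0)] from duplicate-point averages, with T0 the time-zero absorbance. GI50 is the concentration giving 50.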

DU-145 = assay: Growth inhibition of human DU145 cells after 48 hrs by sulforhodamine B assay; type: functional; details: DU-145, 48 h; outline: as §2
MKN-74 = assay: Growth inhibition of human MKN74 cells after 48 hrs by sulforhodamine B assay; type: functional; details: MKN-74, 48 h; outline: as §2
MKN-28 = assay: Growth inhibition of human MKN28 cells after 48 hrs by sulforhodamine B assay; type: functional; details: MKN-28, 48 h; outline: as §2
MKN-45 = assay: Growth inhibition of human MKN45 cells after 48 hrs by sulforhodamine B assay; type: functional; details: MKN-45, 48 h; outline: as §2
MKN-7 = assay: Growth inhibition of human MKN7 cells after 48 hrs by sulforhodamine B assay; type: functional; details: MKN-7, 48 h; outline: as §2
St-4 = assay: Growth inhibition of human St-4 cells after 48 hrs by sulforhodamine B assay; type: functional; details: St-4, 48 h; outline: as §2
[5] = Growth inhibition of human MKN1 cells after 48 hrs by sulforhodamine B assay; type: functional; details: MKN-1, 48 h; outline: as §2
[6] = Growth inhibition of human RXF631L cells after 48 hrs by sulforhodamine B assay; type: functional; details: RXF 631, 48 h; outline: as §2
ACHN = assay: Growth inhibition of human ACHN cells after 48 hrs by sulforhodamine B assay; type: functional; outline: as §2
OVCAR-8 = assay: Growth inhibition of human OVCAR8 cells after 48 hrs by sulforhodamine B assay; type: functional; details: OVCAR-8, 48 h; outline: as §2
SK-OV-3 = assay: Growth inhibition of human SKOV3 cells after 48 hrs by sulforhodamine B assay; type: functional; details: SK-OV-3, 48 h; outline: as §2
OVCAR-5 = assay: Growth inhibition of human OVCAR5 cells after 48 hrs by sulforhodamine B assay; type: functional; details: OVCAR-5, 48 h; outline: as §2
OVCAR-3 = assay: Growth inhibition of human OVCAR3 cells after 48 hrs by sulforhodamine B assay; type: functional; details: OVCAR-3, 48 h; outline: as §2
OVCAR-4 = assay: Growth inhibition of human OVCAR4 cells after 48 hrs by sulforhodamine B assay; type: functional; details: OVCAR-4, 48 h; outline: as §2
DMS-114 = assay: Growth inhibition of human DMS114 cells after 48 hrs by sulforhodamine B assay; type: functional; details: DMS-114, 48 h; outline: as §2
LOX IMVI = assay: Growth inhibition of human LOXIMVI cells after 48 hrs by sulforhodamine B assay; type: functional; outline: as §2
A549 = assay: Growth inhibition of human A549 cells after 48 hrs by sulforhodamine B assay; type: functional; details: A549, 48 h; outline: as §2
DMS-273 = assay: Growth inhibition of human DMS273 cells after 48 hrs by sulforhodamine B assay; type: functional; details: DMS-273, 48 h; outline: as §2
NCI-H460 = assay: Growth inhibition of human NCI-H460 cells after 48 hrs by sulforhodamine B assay; type: functional; details: NCI-H460, 48 h; outline: as §2
NCI-H226 = assay: Growth inhibition of human NCI-H226 cells after 48 hrs by sulforhodamine B assay; type: functional; details: NCI-H226, 48 h; outline: as §2
NCI-H522 = assay: Growth inhibition of human NCI-H522 cells after 48 hrs by sulforhodamine B assay; type: functional; details: NCI-H522, 48 h; outline: as §2
HCT-116 = assay: Growth inhibition of human HCT116 cells after 48 hrs by sulforhodamine B assay; type: functional; details: HCT-116, 48 h; outline: as §2
NCI-H23 = assay: Growth inhibition of human NCI-H23 cells after 48 hrs by sulforhodamine B assay; type: functional; details: NCI-H23, 48 h; outline: as §2
HCT-15 = assay: Growth inhibition of human HCT15 cells after 48 hrs by sulforhodamine B assay; type: functional; details: HCT-15, 48 h; outline: as §2
KM12 = assay: Growth inhibition of human KM12 cells after 48 hrs by sulforhodamine B assay; type: functional; details: KM12, 48 h; outline: as §2
HT-29 = assay: Growth inhibition of human HT-29 cells after 48 hrs by sulforhodamine B assay; type: functional; details: HT-29, 48 h; outline: as §2
SNB-78 = assay: Growth inhibition of human SNB78 cells after 48 hrs by sulforhodamine B assay; type: functional; details: SNB-78, 48 h; outline: as §2
[7] = Growth inhibition of human HCC2998 cells after 48 hrs by sulforhodamine B assay; type: functional; details: HCC 2998, 48 h; outline: as §2
SF-539 = assay: Growth inhibition of human SF539 cells after 48 hrs by sulforhodamine B assay; type: functional; details: SF-539, 48 h; outline: as §2
SNB-75 = assay: Growth inhibition of human SNB75 cells after 48 hrs by sulforhodamine B assay; type: functional; details: SNB-75, 48 h; outline: as §2
SF-295 = assay: Growth inhibition of human SF295 cells after 48 hrs by sulforhodamine B assay; type: functional; details: SF-295, 48 h; outline: as §2
U-251 = assay: Growth inhibition of human U251 cells after 48 hrs by sulforhodamine B assay; type: functional; details: U-251, 48 h; outline: as §2
SF-268 = assay: Growth inhibition of human SF268 cells after 48 hrs by sulforhodamine B assay; type: functional; details: SF-268, 48 h; outline: as §2
MCF7 = assay: Growth inhibition of human MCF7 cells after 48 hrs by sulforhodamine B assay; type: functional; details: MCF7, 48 h; outline: as §2
MDA-MB-231 = assay: Growth inhibition of human MDA-MB-231 cells after 48 hrs by sulforhodamine B assay; type: functional; details: MDA-MB-231, 48 h; outline: as §2
[8] = Growth inhibition of human BSY1 cells after 48 hrs by sulforhodamine B assay; type: functional; details: BSY-1, 48 h; outline: as §2
[9] = Growth inhibition of human HBC5 cells after 48 hrs by sulforhodamine B assay; type: functional; details: HBC5, 48 h; outline: as §2
[10] = Growth inhibition of human HBC4 cells after 48 hrs by sulforhodamine B assay; type: functional; details: HBC4, 48 h; outline: as §2
[11] = Octanol-water partition coefficient, log P of the compound by HPLC analysis; type: physicochemical
Outline: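 log P was estimated from HPLC retention, with column dead time measured using unretained formamide.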

[12] = target: T1, Protein kinase C delta type (Homo sapiens, UniProt Q05655); assay: Inhibition of [3H]PDBu binding to PKCdelta-C1A domain peptide (unknown origin)
Outline: (§3)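 Competitive [3H]PDBu binding used 14 or 40 nM PKCδ C1 peptide and 20 nM [3H]PDBu (19.6 Ci/mmol), in 50 mM Tris-maleate (pH 7.4 at 4 °C) with 50 µg/mL phosphatidylserine, 3 mg/mL bovine γ-globulin and varied inhibitor concentrations. IC50 was taken as 50% inhibition of specific binding. Ki was derived by the Sharkey–Blumberg method.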

[13] = target: T1, Protein kinase C delta type; assay: Inhibition of [3H]PDBu binding to PKCdelta-C1B domain peptide (unknown origin); outline: as §3

T1 sequence (Q05655 whole entry, the tested form may be a part): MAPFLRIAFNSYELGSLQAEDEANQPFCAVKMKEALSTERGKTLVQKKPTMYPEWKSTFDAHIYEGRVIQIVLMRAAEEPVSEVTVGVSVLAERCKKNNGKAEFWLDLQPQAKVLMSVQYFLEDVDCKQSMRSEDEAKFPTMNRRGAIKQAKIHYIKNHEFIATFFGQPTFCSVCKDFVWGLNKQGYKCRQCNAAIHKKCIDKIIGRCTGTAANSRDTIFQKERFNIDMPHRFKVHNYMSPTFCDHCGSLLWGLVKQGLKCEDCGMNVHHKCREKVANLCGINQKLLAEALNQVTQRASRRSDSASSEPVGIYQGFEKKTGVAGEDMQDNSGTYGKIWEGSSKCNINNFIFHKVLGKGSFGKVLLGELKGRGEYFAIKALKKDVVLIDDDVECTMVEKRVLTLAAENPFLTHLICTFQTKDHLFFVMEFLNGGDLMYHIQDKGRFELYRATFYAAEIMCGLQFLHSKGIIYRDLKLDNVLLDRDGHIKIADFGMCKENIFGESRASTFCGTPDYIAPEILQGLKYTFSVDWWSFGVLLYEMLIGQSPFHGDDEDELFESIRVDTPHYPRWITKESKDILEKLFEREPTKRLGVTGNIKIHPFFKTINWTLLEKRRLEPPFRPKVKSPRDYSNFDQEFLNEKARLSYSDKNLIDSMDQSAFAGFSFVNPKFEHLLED

## CC(=O)Nc1ccc(O)cc1CCCC[C@@H]1C[C@@H]2C[C@@]3(O[C@H](CCC3(C)C)CC(=O)O[C@@H](CO)CC(=O)O2)O1
[1]
  viability at 1 µM: 60%
[2]
  viability at 0.1 µM: 60%
Human gammaherpesvirus 4 [3]
  Activity: 2.1%
Human gammaherpesvirus 4 [4]
  Activity: 2%
PC-3
  GI50: > 100 µM
DU-145
  GI50: > 100 µM
MKN-74
  GI50: 70.8 µM
MKN-28
  GI50: 87.1 µM
MKN-45
  GI50: > 100 µM
MKN-7
  GI50: > 100 µM
St-4
  GI50: > 100 µM
[5]
  GI50: > 100 µM
[6]
  GI50: > 100 µM
ACHN
  GI50: > 100 µM
OVCAR-8
  GI50: > 100 µM
SK-OV-3
  GI50: > 100 µM
OVCAR-5
  GI50: > 100 µM
OVCAR-3
  GI50: > 100 µM
OVCAR-4
  GI50: > 100 µM
DMS-114
  GI50: 55 µM
LOX IMVI
  GI50: 74.1 µM
A549
  GI50: > 100 µM
DMS-273
  GI50: 43.7 µM
NCI-H460
  GI50: > 100 µM
NCI-H226
  GI50: 53.7 µM
NCI-H522
  GI50: > 100 µM
HCT-116
  GI50: > 100 µM
NCI-H23
  GI50: > 100 µM
HCT-15
  GI50: > 100 µM
KM12
  GI50: > 100 µM
HT-29
  GI50: > 100 µM
SNB-78
  GI50: > 100 µM
[7]
  GI50: 72.4 µM
SF-539
  GI50: > 100 µM
SNB-75
  GI50: > 100 µM
SF-295
  GI50: 60.3 µM
U-251
  GI50: > 100 µM
SF-268
  GI50: > 100 µM
MCF7
  GI50: > 100 µM
MDA-MB-231
  GI50: > 100 µM
[8]
  GI50: > 100 µM
[9]
  GI50: > 100 µM
[10]
  GI50: > 100 µM
[11]
  logP: 2.3
[12]
  Ki: 8.7 µM
[13]
  Ki: 0.69 µM
